Screens from PubChem BioAssay.
MrgX1 ag: activates human MrgX1 receptor signaling; Q96LB2; MrgX1-HEK293 cells, Fluo-4 calcium fluorescence, agonist mode; stronger effect = higher value; B-score at 10 µM; actives 0.44% (n = 310,000);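 active = calcium response B-score plate-corrected fluorescence ratio at least 3 library SD, with starting fluorescence B-score inside 5 SD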
Target sequence (Q96LB2 whole entry, looked up): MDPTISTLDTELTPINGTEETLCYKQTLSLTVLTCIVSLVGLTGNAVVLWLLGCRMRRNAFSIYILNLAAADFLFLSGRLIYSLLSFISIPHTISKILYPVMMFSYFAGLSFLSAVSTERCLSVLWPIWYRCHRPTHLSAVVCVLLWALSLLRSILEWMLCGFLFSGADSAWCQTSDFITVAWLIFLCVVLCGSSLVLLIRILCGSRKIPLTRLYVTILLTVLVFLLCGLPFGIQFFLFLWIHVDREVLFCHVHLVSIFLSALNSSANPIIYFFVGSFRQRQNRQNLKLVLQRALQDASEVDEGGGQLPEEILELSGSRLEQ
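Material – MrgX1-expressing HEK293 cells · Input – 15,000 cells seeded per well · Dosing – compound as first of three additions · Times – overnight seeding, then 1 h dark dye loading · Measured by – kinetic Fluo-4 NW fluorescence of intracellular calcium · Read-out – B-scored fluorescence response ratio · Benchmarks – positive and negative control wells on each plate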
MrgX1 antagonist: human MrgX1 receptor antagonism, primary screen; Q96LB2; MRGX1-HEK293 calcium flux, Fluo-4, BAM8-22 antagonism; stronger effect = lower value; B-score at 10 µM; actives 1.3% (n = 310,000); AID 588676;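 active = calcium-response B-score plate-corrected more than 3 library SD below zero, starting fluorescence within 5 deviations, no agonist response on first addition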;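 note: peak minus trough fluorescence over baseline after final BAM8-22 challenge near maximal dose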
RGS4 pot: potentiators or activators of RGS4 | HEK293 M3R/inducible RGS4, carbachol calcium flux Fluo4; stronger effect = lower value | B-score at 10 µM | actives 0.92% (n = 310,000);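 active = B-score of the integrated calcium signal more than 4 SD below the library mean, with starting fluorescence not abnormally high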;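 note: negative B-score means reduced calcium response which marks RGS4 activation or potentiation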
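Assay system: HEK293 FlpIn-TREx cells, stable M3R, doxycycline-inducible RGS4 / Probe or stimulus: carbachol, ECmax concentration / Times: overnight RGS4 induction, 30 min dye load 37 °C, 20 min compound RT / Signal: kinetic calcium fluorescence imaging with Fluo4-AM dye, 2 µM / Measure: Agonist-evoked peak-minus-minimum fluorescence over baseline, integrated ratio, B score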
RGS4 block: inhibitors of human RGS4. P49798. actives 0.45% (n = 310,000). AID 463165. HEK293 M3R/RGS4 inducible, Fluo-4 calcium flux; stronger effect = higher value; triggered by carbachol at its EC20. B-score at 10 µM;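 active = B-score, a plate-corrected calcium signal, over three deviations above library mean, with baseline fluorescence within five deviations of library mean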;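 note: RGS4 expression induced by doxycycline in cells with stable M3 receptor; B-score is computed from the integrated fluorescence ratio over baseline after carbachol; higher B-score means a larger calcium signal and so more RGS4 inhibition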
Target sequence (P49798 whole entry, looked up): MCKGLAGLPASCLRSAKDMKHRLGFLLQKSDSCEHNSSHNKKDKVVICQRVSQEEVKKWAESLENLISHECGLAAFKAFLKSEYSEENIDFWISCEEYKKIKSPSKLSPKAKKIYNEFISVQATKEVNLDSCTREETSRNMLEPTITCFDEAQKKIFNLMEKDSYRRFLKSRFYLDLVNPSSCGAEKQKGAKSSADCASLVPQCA
MrgX1 allo act: allosterically activates human MrgX1 receptor signaling; B-score at 10 µM; AID 588675; MrgX1-HEK293, Fluo-4 calcium flux, FDSS; stronger effect = higher value; actives 0.63% (n = 310,000);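 active = plate-corrected calcium response at least 3 library SD above typical, normal starting fluorescence, not activating the receptor alone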;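 note: compound read alongside a low EC10 to EC30 dose of BAM8-22 agonist; peak minus trough fluorescence over baseline measured at the second addition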
Of the large screens only hits and unclear results are named; the others gave an inactive call. An excerpt weighted towards active compounds, which were near 3.5% of everything screened.

O=C(CCl)N=c1sccn1Cc1ccccc1Cl	RGS4 pot -7.3
Cc1ccc(N(C(=O)Cc2cccs2)C(C(=O)NC2CCCCC2)c2ccccn2)cc1C (stereo unspecified)	MrgX1 allo act 10
CCN(CC)CCC(C)OC(c1ccccc1)c1ccccc1 (stereo unspecified)	RGS4 pot -8.69
FC(F)(F)c1cc(C(F)(F)F)c2ccc(N3CCN(c4ccc(Cl)cc4)CC3)nc2n1	none
CCOC(=O)c1ccc(NC(=O)Cn2ncc(Cl)c(Cl)c2=O)cc1	MrgX1 antagonist -5.2
COc1ccc(N2C(=O)[C@H]3[C@@H](C2=O)C2c4ccccc4C=NN2[C@H]3C(=O)C(C)(C)C)cc1 (stereo partly specified)	none
Cc1cc(O)c(C(=O)/C=C/c2ccc(Cl)cc2)c(=O)o1	none
CCNCCC(=O)N1c2ccccc2Sc2ccc(C(F)(F)F)cc21	MrgX1 ag 31, RGS4 pot -7.9
C(#Cc1ccccc1)CN1CCCCC1	none
CCOC(=O)c1c(C)[nH]c(C)c1C(=O)CSc1nc2ccccc2c(=O)n1-c1ccccc1C	none
CC(=O)Nc1sc(/C(C#N)=C/c2ccc(Cl)c(Cl)c2)nc1-c1ccc(C)cc1	RGS4 pot -8.9 (no result: MrgX1 ag, MrgX1 antagonist, MrgX1 allo act)
COc1ccc(CC(=O)Nc2cccc(/C(C)=N/NC(=O)C3(C)CC3(Br)Br)c2)cc1 (stereo unspecified)	RGS4 pot -9.3
Cn1cccc1-c1cc(C(=O)N/N=C/C=C/c2ccccc2)[nH]n1	MrgX1 antagonist -5.8
Cc1ccc(C)c(S(=O)(=O)N2CCN(C(=O)Cc3ccc(S(=O)(=O)N4CCOCC4)s3)CC2)c1	none
O=C(CNC(=O)C(c1ccccc1)c1ccccc1)N/N=C/c1ccc(O)cc1O	MrgX1 antagonist -5.73
O=C(CN1CCCC1)N1c2ccccc2Sc2ccc(C(F)(F)F)cc21	RGS4 pot -8.1
CS(=O)(=O)C1=NSC2=NC(=O)/C(=C\c3ccc(OC(=O)c4ccco4)c(Br)c3)C(=N)N21	MrgX1 allo act 16.7
O=C(NCc1ccccn1)c1ccc(OC2CCN(Cc3ccc(Cl)s3)CC2)cc1	none
COc1cc(-c2cc(C(=O)N(C)Cc3ccccc3)c3ccccc3n2)cc(OC)c1OC	none
O=C(Cn1ncc2c3ccccc3n(Cc3ccccc3)c2c1=O)NCCCN1CCCC1=O	MrgX1 antagonist -8.1
CC1CCN(C(=O)CSc2n[nH]c(-c3cccs3)n2)CC1	none
CCOc1ccc(Nc2ncnc3c2cnn3C)cc1	none
Cc1ccc(CN2CCN(/N=C/C(Br)=C\c3ccccc3)CC2)cc1	none
CCc1ccc2nc3sc(C(=O)N4CCc5ccccc54)c(N)c3cc2c1	MrgX1 antagonist -7.66
Cc1ccc(/C=C2/C(=O)ON=C2c2ccccc2)o1	MrgX1 ag 43
CCOc1ccc(N(C)c2ccc(/C=C3/SC(=S)NC3=O)cc2)cc1	MrgX1 ag 35
Cc1cccc(CSC(Nc2ccc(F)cc2)=C(C#N)C#N)c1	MrgX1 antagonist -6.6
COc1ccc(-c2c[n+](CC(=O)N3c4ccccc4Sc4ccccc43)c3n2CCC3)cc1	RGS4 pot -8.9
COc1ccc(CC(=O)N[C@@H](CCSC)C(=O)N2CCC3(CC2)NCCc2[nH]cnc23)cc1	none
C#CCOCCOCCOCCNc1nc(N2CCN(C(=O)CCCCCCCCCCNC(=O)[C@H]([C@@H](C)CC)n3cc(CCCCCN)nn3)CC2)nc(N2CCN(C(=O)CCCCCCCCCCNC(=O)[C@H]([C@@H](C)CC)n3cc(CCCCN=C(N)N)nn3)CC2)n1	MrgX1 ag 81 (no result: RGS4 pot, RGS4 block)
O=C(NCCO)Nc1ccc2nc(-c3ccco3)c(-c3ccco3)nc2c1	MrgX1 ag 28 (no result: RGS4 pot, RGS4 block)
Cc1cccc(C)c1NC(=O)CNC(=O)c1ccncc1	none
CC(=O)Nc1ccc(-c2cc(NC(C)=O)n(-c3ccccc3)n2)cc1	none
CCOC(=O)c1sc(NC(=O)CSc2nnnn2-c2ccccc2)nc1C	none
Cc1cccnc1NC(=S)NC(=O)c1oc2ccccc2c1C	none
CC(C)Nc1ccc(Nc2ccnc3cc4ccccc4cc23)cc1	RGS4 pot -9.9
O=C(N/N=C/c1ccc(OC(F)F)cc1)c1ccc(Br)cc1	MrgX1 antagonist -5.3
CCN(CC(=O)Nc1c(F)cccc1F)C(=O)c1ccc(N2CCCCC2)c([N+](=O)[O-])c1	MrgX1 antagonist -4.6
Cc1ccc(OCc2cc(C(=O)NC3CCc4ccccc43)no2)cn1 (stereo unspecified)	MrgX1 antagonist -4.7
Cc1nn(-c2ccccc2)c(Cl)c1/C=N/NC(=O)c1ccc(NS(=O)(=O)c2cccs2)cc1	MrgX1 allo act 11
CC(=O)c1sc(-c2ccc(Cl)cc2)cc1N	none
